Assay outcomes (PubChem BioAssay)
HCV NS3 hel inh: HCV NS3 helicase inhibition; NS3 helicase DNA unwinding, Cy5 molecular beacon fluorescence; inhibition, % at 10.9 µM; 290,000 compounds, 0.56% hits;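 active = inhibition above the mean of all tested compounds plus 3 SD, set per campaign, cut at about 35% in these data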;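 note: 0% = DMSO wells and 100% = thioflavine S control wells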
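Compound dosing – single dose, 10.9 µM nominal final, DMSO 0.8% final · System – NS3 helicase fragment of HCV · Buffer or medium – MOPS pH 6.5, MgCl2, DTT, Tween20, BSA · Signal – Cy5 beacon fluorescence read at start and 1 h · Also added – annealed dual-labelled DNA beacon duplex, ATP-started · Schedule – 1 h at 25 °C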
UHRF1 MBD2 ctr: human UHRF1 methylated DNA binding inhibitors; Q96T88; UHRF1 binding to methylated oligo, TR-FRET; inhibition, % at 4.4 µM; 370,000 compounds, 0.75% hits; AID 687016; in the data active = inhibition above about 21%;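 note: UHRF1 SRA domain binding a hemimethylated CpG hairpin DNA probe; 0% = median of test compound wells and 100% = reference inhibitor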
DSG3 Ab inh: inhibitors of pemphigus antibody binding to human desmoglein-3. DSG3-coupled beads, scFv-anti-DSG3-GFP binding, flow cytometry; stronger effect = lower value. AID 588358. P32926. 310,000 compounds, 0.48% hits. binding (percent of control), % at 10 µM;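 active = binding more than 3 SD below its plate's average and above zero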
MBD2 DNA inh: blocks human MBD2 binding to methylated DNA | Q9UBB5 | TR-FRET, MBD2 binding to methylated oligonucleotide | inhibition, % at 4.4 µM | 370,000 compounds, 0.31% hits | AID 686964; in the data active = inhibition above about 13%
Target sequence (Q9UBB5 whole entry, looked up): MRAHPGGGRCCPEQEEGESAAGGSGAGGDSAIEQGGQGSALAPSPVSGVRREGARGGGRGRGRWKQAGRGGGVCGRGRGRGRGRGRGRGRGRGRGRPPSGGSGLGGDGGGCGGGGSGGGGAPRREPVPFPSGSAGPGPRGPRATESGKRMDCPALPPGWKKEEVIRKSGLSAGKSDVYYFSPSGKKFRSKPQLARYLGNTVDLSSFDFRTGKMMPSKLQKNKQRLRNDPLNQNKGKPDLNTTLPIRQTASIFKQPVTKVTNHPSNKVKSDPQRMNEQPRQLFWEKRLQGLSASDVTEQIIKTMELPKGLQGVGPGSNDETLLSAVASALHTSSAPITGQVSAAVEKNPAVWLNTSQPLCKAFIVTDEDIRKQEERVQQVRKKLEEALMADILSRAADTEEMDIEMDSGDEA
SUMO1-SIM PPI: SUMO1-SIM interaction modulation; inhibition, % at 20 µM; P63165; SUMO1 binding to a labelled peptide, TR-FRET, 1 h; AID 602429; 360,000 compounds, 0.33% hits; in the data active = inhibition above about 37%
DNMT1 inh: blocks human DNA methyltransferase DNMT1; AID 588458; DNMT1 molecular beacon, Hinp1I cleavage, fluorescence; 360,000 compounds, 0.83% hits; inhibition (reported as % activation of signal), % at 10 µM; P26358; in the data active = inhibition above about 50%
An asterisk follows results filed as active; · = not tested or not shown. Shown are actives, neighbours in structure and some others; about 2.5% of the full set was active somewhere.

SMILES	HCV NS3 hel inh	UHRF1 MBD2 ctr	DSG3 Ab inh	MBD2 DNA inh	SUMO1-SIM PPI	DNMT1 inh
CCC(C)(C)NC(=O)C(c1ccncc1)N(Cc1cccs1)C(=O)Cn1nnc2ccccc21 (stereo not given)	3.2	1.9	99.0	-6.7	-2.3	-0.4
O=C(CSc1ccc(Cl)cc1)N1CCN(c2ccc(Cl)cc2[N+](=O)[O-])CC1	-11.3	21.9*	107.6	0.1	-19.6	-3.1
CCc1ccc2[nH]c3nc(N/N=C/c4ccc(O)cc4O)nnc3c2c1	-49.3	-6.4	94.6	-1.4	11.1	61.5*
CSc1ccccc1C(=O)N1CCC(CCC(=O)NCc2ccc(F)cc2)CC1	12.6	1.5	104.0	-7.2	3.5	-1.7
CCC(CC)C(=O)N(C)c1c(C)nc2c(OCC=C(C)C)cccn12	·	2.3	·	5.3	0.7	-3.2
CC1=C(C(=O)N(C)C)CC(CC(=O)NCCCN(C)C)C(=O)N1CCC1=CCCCC1 (stereo not given)	·	21.1*	108.3	8.3	1.2	12.6
CCCCCCCCCC(=O)O	·	-3.1	91.2	1.0	0.7	-3.2
O=C(CCc1nc2ccccc2c(=O)[nH]1)OCc1ccc(-c2ccccc2)cc1	-11.4	0.7	7.9*	-1.2	-2.3	10.9
Cc1cc(C)nc(SCC(=O)Nc2ccccc2[N+](=O)[O-])n1	0.9	-2.0	92.7	2.6	-14.5	1.4
O=C(c1cnn(-c2nc3ccccc3s2)c1)c1ccccc1O	-1.4	-1.0	8.3*	-0.7	-6.0	1.4
CCCn1c(N)c(N(CCOC)C(=O)c2ccc(N(C)S(=O)(=O)c3ccc(C)cc3)cc2)c(=O)[nH]c1=O	·	96.3*	103.9	-3.4	-0.9	-1.8
CCOc1cc2c3c(c1)C(C)=CC(C)(C)N3C(=O)C2=O	-1.0	-4.8	97.0	-3.1	-10.2	1.0
O=C(Nc1ccc(F)c(F)c1)C1CCN(S(=O)(=O)c2cccs2)CC1	·	31.0*	104.7	3.8	2.0	-1.5
c1ccc(N2CCN(c3nccn4ccnc34)CC2)nc1	·	0.2	·	-2.2	-7.9	1.5
Nc1nonc1-n1nnc(C(=O)N/N=C/c2cc(Cl)ccc2O)c1CN1CCCCCC1	·	0.5	·	2.3	6.7	50.0*
Cc1ccnc(NC(=O)CCC(=O)N(CC(=O)NCCc2ccccc2)c2ccc(F)cc2)c1	-4.0	2.3	103.0	7.4	5.2	1.9
CC(C)OC(=O)c1cccnc1N1CCN(c2ccc(F)cc2)CC1	-5.0	22.8*	102.3	7.6	0.2	2.2
CCCCn1c(N)c(-c2nc3ccccc3s2)c2c([N+](=O)[O-])nn(C)c(=O)c21	7.7	1.1	84.5*	-0.3	-4.2	-13.6
CCn1c(C(=O)N2CCC(C(=O)NCCCSC3CCCCC3)CC2)cc2sccc21	6.8	-1.9	103.1	0.5	-1.9	-11.8
CCCCn1c(SCC(=O)Nc2ccc(C)c(S(=O)(=O)N3CCOCC3)c2)nnc1C(CC)N(C)C (stereo not given)	·	-2.7	100.4	2.9	-1.7	-0.7
CSCCC(NC(=O)c1ccc(Br)cc1)C(=O)O (stereo not given)	7.1	-1.3	111.9	-5.8	-1.6	-3.6
O=C(CSc1ncccc1C(=O)O)c1ccccc1	1.6	0.4	86.6	-4.9	-3.5	-3.0
O=Cc1ccnc(-c2ccc(OC(=O)c3ccco3)cc2)n1	13.7	-1.3	95.9	-1.3	55.7*	-7.7
O=C(NC(Cc1ccccc1)C(=O)O)/C(=C\c1ccco1)NC(=O)c1ccc(Br)cc1 (stereo not given)	23.2	6.9	109.7	1.2	14.7	17.3
Cc1ccc(NC(=O)COC(=O)CCC(=O)c2cccs2)c(C)c1	6.8	0.1	91.2*	-4.0	-4.9	4.0
SMILES	HCV NS3 hel inh	UHRF1 MBD2 ctr	DSG3 Ab inh	MBD2 DNA inh	SUMO1-SIM PPI	DNMT1 inh
COc1cc(OC)c2ccc(=O)oc2c1C(CCN1CCCC1)c1ccc2c(c1)OCO2 (stereo not given)	·	-0.5	102.2	-3.4	-10.4	2.3
O=C(O)Cn1nnnc1SCC(=O)Nc1ccccc1F	3.4	25.7*	·	9.4	-1.7	-2.3
Cc1ccc(/C=C2/Sc3ccc(C(=O)NCc4ccccn4)cc3NC2=O)cc1	-5.9	0.1	76.9	1.5	49.6*	24.3
NC(=O)NOCc1c(F)cccc1Cl	4.8	-0.6	113.6	-0.9	-0.1	-1.1
C=CCOc1c2ccc(C(=O)NCc3ccccc3OC)cc2nn1C	-6.8	-3.9	99.6	3.7	-5.5	4.7
O=c1cc(O)c2ccc(O)cc2o1	-0.3	1.6	95.7	-0.2	-0.3	-4.8
